From ChEMBL document CHEMBL1649362, “Cytotoxic triterpenoids from Maytenus retusa” (J Nat Prod, 2010) come the findings set out here.

For orientation: inhibition means the percentage by which the read-out fell short of the control. For orientation: IC50 means the concentration that gives 50% inhibition. A low value points to inhibition by little substance.

Counter-ions that a name gives are not always drawn. Where only a bound is given, the exact number is not on record here.

Test [1] deals with HL-60. Kind of test: Cytotoxicity against human HL60 cells at 1 uM after 48 hrs by MTT assay. To be noted: HL-60, 48 h. Format: functional. Summed up:
(§1)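 HL60 cells (ATCC) grown in RPMI with 10% FBS and seeded at 10 000 cells/well. After 48 h exposure, MTT added (0.5 mg/mL final) for 3 h at 37 °C. Formazan dissolved in SDS-HCl (20% SDS, 0.02 M HCl) and read at 570 nm. IC50 obtained by nonlinear regression.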

In test [2] the test system is HL-60. The test can be described thus: Cytotoxicity against human HL60 cells at 10 uM after 48 hrs by MTT assay. It is filed as functional. The conditions noted are these: HL-60, 48 h. In short, it runs like this:
as §1
Background: Tetrazolium assays rely on reduction of a dye to a coloured formazan, in cell work by metabolically active cells.

The test system of test [3] is HL-60. The test can be described thus: Cytotoxicity against human HL60 cells at 30 uM after 48 hrs by MTT assay. It is filed as functional. The conditions noted are these: HL-60, 48 h. In short, it runs like this:
as §1

Test [4] has as its system MCF7. Kind of test: Cytotoxicity against human MCF7 cells at 1 uM after 48 hrs by MTT assay. It is filed as functional. The conditions noted are these: MCF7, 48 h. In short, it runs like this: (§2)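 MCF-7 cells (ATCC) maintained in DMEM with 10% FBS and plated at 10 000 cells/well. MTT (0.5 mg/mL final) then incubated 3 h at 37 °C. Formazan solubilized in 20% SDS/0.02 M HCl and absorbance read at 570 nm. IC50 from nonlinear regression.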

For test [5], the system named is MCF7. The test can be described thus: Cytotoxicity against human MCF7 cells at 10 uM after 48 hrs by MTT assay. Format: functional. To be noted: MCF7, 48 h. Summed up: as §2
The subject of test [6] is MCF7. Kind of test: Cytotoxicity against human MCF7 cells at 30 uM after 48 hrs by MTT assay. It is filed as functional. The conditions noted are these: MCF7, 48 h. In short, it runs like this:
as §2

Test [7] relates to HL-60. Kind of test: Cytotoxicity against human HL60 cells after 48 hrs by MTT assay. It is filed as functional, cell-based. The conditions noted are these: HL-60, 48 h. Summed up: as §1
Test [8] has as its system MCF7. Kind of test: Cytotoxicity against human MCF7 cells after 48 hrs by MTT assay. To be noted: MCF7, 48 h. It is filed as functional, cell-based. In short, it runs like this:
as §2

On to `COC(=O)[C@@]1(C)C[C@@H]2[C@@](C)(CC[C@]3(C)C4CC(=O)c5c(cc(O)c(O)c5C)[C@]4(C)CC[C@@]23C)CC1=O` (some centres undefined) [BLEPHARODOL], for which the inhibition at 1 µM came out at 69% in the test on HL-60 [1] and 15% in the test with MCF7 [4]. In addition, the inhibition at 10 µM in the test with HL-60 [2] worked out at 79%; in the test with MCF7 [5], 8%. Further, the inhibition at 30 µM amounted to 100% with HL-60 [3] and 7% in the test with MCF7 [6].

For `CC1=C(O)C(=O)C=C2C1=CC=C1[C@@]2(C)CC[C@@]2(C)[C@@H]3C[C@@H](C)C(=O)C[C@]3(C)CC[C@]12C` [TINGENONE], the values for the IC50 in the test on HL-60 [7] and in the test on MCF7 [8] were 500 nM and 3000 nM, respectively. Also, the inhibition at 1 µM with HL-60 [1] is 46%; in the test with MCF7 [4], 17%. For the same molecule, the inhibition at 10 µM with HL-60 [2] is 100%; with MCF7 [5] it was 97%. Also, the inhibition at 30 µM in the test with HL-60 [3] was 96%; in the test on MCF7 [6], 100%.

Turning to `COC(=O)[C@@]1(C)C[C@@H]2[C@@](C)(CC[C@]3(C)C4=CC=C5C(=CC(=O)C(O)=C5C)[C@]4(C)CC[C@@]23C)CC1=O` [21-OXOPRISTIMERINE], the IC50 was 1400 nM in the test with HL-60 [7] and 10000 nM in the test on MCF7 [8]. For the same molecule, the inhibition at 1 µM in the test with HL-60 [1] and with MCF7 [4] was 0% throughout. Moreover, the inhibition at 10 µM was 88% with HL-60 [2] and 32% in the test with MCF7 [5]. For the same molecule, the results for the inhibition at 30 µM with HL-60 [3] and in the test on MCF7 [6] were 100% and 91%, respectively.

As to `COC(=O)[C@@]1(C)C[C@@H]2[C@@](C)(CC[C@]3(C)C4CC(=O)c5c(cc(O)c(O)c5C=O)[C@]4(C)CC[C@@]23C)CC1=O` (some centres undefined) [MACROCARPIN A], the IC50 with HL-60 [7] is 1700 nM; in the test on MCF7 [8] it was more than 30000 nM. Besides, the inhibition at 1 µM in the test with HL-60 [1] worked out at 0%; in the test on MCF7 [4], 14%. The inhibition at 10 µM in the test with HL-60 [2] turned out to be 100%; in the test with MCF7 [5], 25%. In addition, the inhibition at 30 µM in the test with HL-60 [3] stood at 100%; in the test on MCF7 [6] it was 36%.

For `CC1=C(O)C(=O)CC2[C@]3(C)CC[C@@]4(C)[C@@H]5C[C@](C)(C(=O)O)CC[C@]5(C)CC[C@]4(C)C3CC[C@]12C=O` (some centres undefined) [CANGORONINE], the inhibition at 1 µM with HL-60 [1] is 40%; in the test on MCF7 [4], 16%. Moreover, the inhibition at 10 µM came out at 48% with HL-60 [2] and 9% in the test on MCF7 [5]. In addition, the figures for the inhibition at 30 µM with HL-60 [3] and in the test on MCF7 [6] were 60% and 15%, respectively.

For `COC(=O)[C@]1(C)CC[C@]2(C)CC[C@]3(C)C4CC(=O)c5cc(O)c(O)cc5[C@]4(C)CC[C@@]3(C)[C@@H]2C1` (some centres undefined), the inhibition at 1 µM in the test on HL-60 [1] is 35%; with MCF7 [4], 4%. Moreover, the inhibition at 10 µM with HL-60 [2] was 64%; in the test on MCF7 [5], 0%. Moreover, the inhibition at 30 µM amounted to 65% with HL-60 [3] and 44% with MCF7 [6].

Take `COc1cccc2c1C(=O)c1c(O)c3c(c(O)c1C2=O)C[C@@](O)(C(=O)CO)C[C@@H]3O[C@H]1C[C@H](N)[C@H](O)[C@H](C)O1` [DOXORUBICIN HYDROCHLORIDE]: the IC50 in the test on HL-60 [7] is 100 nM; in the test with MCF7 [8], more than 10000 nM. In addition, the results for the inhibition at 1 µM with HL-60 [1] and in the test on MCF7 [4] were 100% and 69%, respectively. The inhibition at 10 µM with HL-60 [2] amounted to 89%; with MCF7 [5], 76%. Also, the inhibition at 30 µM was determined as 100% in the test with HL-60 [3] and 98% with MCF7 [6].

On to `CC1=C(O)C(=O)C=C2C1=CC=C1[C@@]2(C)CC[C@@]2(C)[C@@H]3C[C@@H](C)C(=O)[C@@H](O)[C@]3(C)CC[C@]12C` [TINGENIN B], for which the IC50 is 700 nM with HL-60 [7] and 4400 nM in the test with MCF7 [8]. The inhibition at 1 µM in the test with HL-60 [1] was 55%; in the test with MCF7 [4] it was 16%. Besides, the inhibition at 10 µM with HL-60 [2] worked out at 82%; with MCF7 [5], 96%. The inhibition at 30 µM in the test with HL-60 [3] was determined as 88%; in the test on MCF7 [6] it was 100%.

With `COc1c(O)cc2c(c1C(=O)O)C(=O)C=C1[C@@]2(C)CC[C@@]2(C)[C@@H]3C[C@@H](C)C(=O)C[C@]3(C)CC[C@]12C`, the inhibition at 1 µM in the test on HL-60 [1] came to 78%; with MCF7 [4], 15%. In addition, the inhibition at 10 µM in the test with HL-60 [2] worked out at 57%; in the test with MCF7 [5], 17%. Besides, the inhibition at 30 µM turned out to be 59% in the test on HL-60 [3] and 11% in the test on MCF7 [6].

In the case of `Cc1c(O)c(O)cc2c1C(=O)C=C1[C@@]2(C)CC[C@@]2(C)[C@@H]3C[C@@H](C)C(=O)C[C@]3(C)CC[C@]12C` [6-OXOTINGENOL], the inhibition at 1 µM in the test on HL-60 [1] was 45%; with MCF7 [4], 10%. In addition, the inhibition at 10 µM stood at 85% in the test with HL-60 [2] and 8% in the test with MCF7 [5]. The inhibition at 30 µM came out at 100% in the test on HL-60 [3] and 17% in the test on MCF7 [6].

On to `CC1=C(O)C(=O)C=C2C1=CC(=O)[C@@H]1[C@@]2(C)CC[C@@]2(C)[C@@H]3C[C@@H](C)C(=O)C[C@]3(C)CC[C@]12C` [AMAZOQUINONE], for which the inhibition at 1 µM worked out at 66% in the test on HL-60 [1] and 10% in the test with MCF7 [4]. The inhibition at 10 µM was 61% in the test on HL-60 [2] and 16% in the test on MCF7 [5]. The inhibition at 30 µM with HL-60 [3] was found to be 100%; in the test with MCF7 [6], 18%.

As for `COC(=O)[C@]1(C)CC[C@]2(C)CC[C@]3(C)C4C(=O)C=C5C(=CC(=O)C(O)=C5C)[C@]4(C)CC[C@@]3(C)C2C1` (some centres undefined) [DISPERMOQUINONE], the IC50 in the test on HL-60 [7] was 1700 nM; with MCF7 [8], more than 30000 nM. Further, the inhibition at 1 µM with HL-60 [1] was 0%; with MCF7 [4], 9%. Besides, the inhibition at 10 µM with HL-60 [2] was 100%; with MCF7 [5], 25%. Further, the values for the inhibition at 30 µM in the test on HL-60 [3] and in the test with MCF7 [6] were 100% and 60%, respectively.

As to `COC(=O)[C@]1(C)CC[C@]2(C)CC[C@]3(C)C4=CC=C5C(=CC(=O)C(O)=C5C)[C@]4(C)CC[C@@]3(C)[C@@H]2C1` [PRISTIMERIN], the values for the 50% inhibitory concentration (IC50) in the test with HL-60 [7] and in the test with MCF7 [8] were 200 nM and 400 nM, respectively. Besides, the inhibition at 1 µM in the test on HL-60 [1] turned out to be 96%; in the test on MCF7 [4], 42%. In addition, the inhibition at 10 µM in the test on HL-60 [2] and with MCF7 [5] was 100% each time. The inhibition at 30 µM in the test on HL-60 [3] and in the test on MCF7 [6] was 100% throughout.

Consider `CC1=C(O)C(=O)C=C2C1=CC=C1[C@@]2(C)CC[C@@]2(C)[C@@H]3C[C@](C)(O)C(=O)C[C@]3(C)CC[C@]12C` [20ALPHA-HYDROXYTINGENONE], for which the IC50 with HL-60 [7] was found to be 400 nM; in the test with MCF7 [8], 4700 nM. Further, the inhibition at 1 µM in the test with HL-60 [1] stood at 25%; in the test on MCF7 [4] it was 14%. In addition, the inhibition at 10 µM in the test with HL-60 [2] stood at 100%; in the test on MCF7 [5], 85%. In addition, the inhibition at 30 µM with HL-60 [3] was found to be 87%; in the test with MCF7 [6] it was 100%.

As for `CC1=C2C3C(=O)C=C4C(=CC(=O)C(O)=C4C)[C@]3(C)CC[C@@]2(C)[C@@H]2C[C@@H](C)C(=O)C[C@]2(C)C1` (some centres undefined), the inhibition at 1 µM amounted to 0% with HL-60 [1] and 9% with MCF7 [4]. In addition, the results for the inhibition at 10 µM in the test with HL-60 [2] and with MCF7 [5] were 0% and 11%, respectively. Besides, the inhibition at 30 µM stood at 51% in the test on HL-60 [3] and 5% in the test with MCF7 [6].

As for `CC1=C(O)C(=O)C=C2C1=CC=C1[C@@]2(C)CC[C@@]2(C)[C@@H]3C[C@@](C)(O)C(=O)C[C@]3(C)CC[C@]12C`, the IC50 in the test on HL-60 [7] was found to be 200 nM; in the test with MCF7 [8], 1400 nM. Besides, the inhibition at 1 µM was 80% in the test on HL-60 [1] and 21% with MCF7 [4]. In addition, the inhibition at 10 µM amounted to 89% with HL-60 [2] and 100% in the test with MCF7 [5]. In addition, the figures for the inhibition at 30 µM in the test on HL-60 [3] and in the test on MCF7 [6] were 90% and 100%, respectively.
